Compound activity (PubChem BioAssay)
The list is not random: actives were taken first. Their share in the collection is about 1%.
hK5 inh: inhibitors of human kallikrein 5; Q9Y337; 0.59% of 210,000 active; inhibition, % at 5 µM; recombinant hK5, fluorogenic AMC substrate cleavage;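 active means inhibition of 40% or more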;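 further: 0% = enzyme controls without compound and 100% = no-enzyme blanks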
thrombin 1536: blocks human thrombin protease activity | alpha-thrombin, Boc-VPR-AMC fluorogenic substrate cleavage | inhibition, % at 5 µM | 0.26% of 220,000 active | AID 1046;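 active means inhibition at or above 40%; inactive means inhibition below 40%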;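 further: 0% = enzyme with no compound and 100% = wells without enzyme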
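Material: human alpha-thrombin protein. Incubation: reaction at ambient temperature. Technique: fluorescence of released AMC, ex 355 nm, em 460 nm. Control set: no-compound enzyme wells and no-enzyme blanks. Also added: Boc-VPR-AMC substrate, 15 µM final. Buffer or medium: pH 7.5 Tris (50 mM) with NaCl 150 mM, Tween 20 0.05%.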
FXIa inh: factor XIa (human) inhibition; P03951; inhibition, % at 5 µM; AID 798; purified FXIa, Boc-Glu-Ala-Arg-AMC fluorogenic substrate; 0.14% of 220,000 active;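 active means inhibition of at least 40%; inactive means inhibition below 40%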;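 further: fluorescence of freed AMC excited at 355 nm; 0% = enzyme without compound and 100% = no enzyme blank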
Target sequence (P03951 19-387 limits assumed): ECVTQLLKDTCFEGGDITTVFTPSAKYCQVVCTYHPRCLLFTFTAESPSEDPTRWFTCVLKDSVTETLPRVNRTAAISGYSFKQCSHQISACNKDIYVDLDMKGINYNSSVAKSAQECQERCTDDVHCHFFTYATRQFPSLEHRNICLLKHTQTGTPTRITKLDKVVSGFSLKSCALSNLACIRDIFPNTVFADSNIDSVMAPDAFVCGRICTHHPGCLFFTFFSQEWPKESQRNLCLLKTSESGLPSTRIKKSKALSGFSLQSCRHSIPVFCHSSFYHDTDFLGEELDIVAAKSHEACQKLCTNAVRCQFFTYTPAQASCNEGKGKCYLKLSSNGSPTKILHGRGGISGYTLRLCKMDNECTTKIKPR
Target sequence (P03951 388-625 limits assumed): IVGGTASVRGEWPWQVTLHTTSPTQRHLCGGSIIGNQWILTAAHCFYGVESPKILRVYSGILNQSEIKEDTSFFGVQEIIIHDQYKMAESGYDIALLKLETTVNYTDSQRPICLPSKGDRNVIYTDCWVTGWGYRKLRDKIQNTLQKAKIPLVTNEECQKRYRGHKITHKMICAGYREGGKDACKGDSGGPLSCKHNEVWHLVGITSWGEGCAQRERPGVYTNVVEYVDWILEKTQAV
FXIIa inh: inhibitors of human coagulation factor XIIa; P00748; AID 800; purified FXIIa, Boc-QGR-AMC fluorogenic substrate, 2 h; 0.3% of 220,000 active; inhibition, % at 5 µM; in the data active means inhibition above about 40%;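 further: 0% = enzyme with no compound and 100% = blank without enzyme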
Numbers without * were called inactive; . = no result given.

SMILES	hK5 inh	thrombin 1536	FXIa inh	FXIIa inh
CC/C=C/C(=O)N1CC2(CC(c3cccc(NC(=O)CCCCC)c3)=NO2)C[C@H]1C(N)=O (stereo not given in full)	31	-2	42*	16
O=C(Nc1cccc(F)c1)C1CC(=O)N(c2ccc(Br)cc2)C1 (stereo not given)	79*	13	15	24
CCC(=O)n1nc(-c2ccc(OC)cc2)nc1SC	-7	28	6	11
CNC(=S)N/N=C/C1=CCC2CC1C2(C)C (stereo not given)	-5	2	4	13
Cc1cc(C(F)(F)F)c(C#N)c(SCC(=O)NC(C)(C)C)n1	42*	8	16	36
CCSc1nc2cc(OC)c(OC)cc2c(=O)n1CC	66*	24	17	22
C=CCNC(=O)/C(C#N)=C\c1cc(Cl)c(O)c(OCC)c1	52*	48*	8	8
COc1cc(CNc2ncn[nH]2)cc(Br)c1OC	71*	6	-3	9
CC(C)N1CC(O)=C(c2nc3ccccc3[nH]2)C1=N	-23	0	17	12
COC(=O)c1ccccc1NC(=O)N1CCCC1	-5	4	-1	11
COCCCNC(=O)CC1Oc2ccccc2NC1=O (stereo not given)	56*	16	14	11
O=C(COC(=O)CCOc1ccccc1)Nc1ccc(Cl)cn1	-28	48*	-11	0
CCCC(=O)n1nc(-c2cccnc2)nc1NCc1ccccc1	2	100*	-2	10
CCOC(=O)N1CCN(C(=O)c2ccc(OCC)cc2)CC1	-7	-31	-3	8
COC(=O)c1c(C)nn(-c2ccccc2)c1-n1cccc1	33	41*	14	33
C=CCn1c(COc2ccc(OC)cc2)nnc1SCn1nnc2ccccc2c1=O	-19	-2	-3	4
Cc1ccc(S(=O)(=O)ON2C(=O)c3ccccc3C2=O)c(C)c1	13	62*	57*	47*
Cc1cccc(N2CCN(C3=NC(=O)C(=C4CCCCC4)S3)CC2)c1	120*	1	-5	-3
O=C(Nc1nc(-c2cccs2)cs1)c1ccc(Cl)cc1	6	75*	43*	14
CCOC(=O)C1(Cc2cccc(F)c2)CCN(C(=O)Cn2cnnn2)CC1	26	20	19	45*
CCOC(=O)/C(C#N)=C/N=c1ccc(C)cn1C	43*	12	33	104*
Cc1c(NC(=O)CN2CCN(c3ccc(F)cc3)CC2)c(=O)n(-c2ccccc2)n1C	-10	-4	-5	2
CCOC(=O)c1cc(-c2ccccc2)sc1NC(=O)CN1C(=O)NC(CC)(c2ccccc2)C1=O (stereo not given)	40*	14	16	18
CCCCCCCCNC1=CC(=O)CC(C)(C)C1	50*	7	23	30
O=C(c1ccco1)N(Cc1ccc2c(c1)OCO2)Cc1cc2cc3c(cc2[nH]c1=O)OCO3	2	2	0	11
SMILES	hK5 inh	thrombin 1536	FXIa inh	FXIIa inh
COc1ccc(-c2ccc(-c3noc(-c4cccc(OC)c4)n3)c(OC)n2)cc1	60*	-1	-6	-10
COc1cc(S(=O)(=O)N2CCN=C2c2ccccc2)ccc1F	-3	3	-8	12
C/C(=C\c1ccccc1)C(=O)NCCCn1ccnc1	1	-5	-1	3
CC(C)(C)c1ccc(Cn2nnc3c(=O)[nH]c(C4CCN(C(=O)Cc5cccs5)CC4)nc32)cc1	118*	9	16	15
N#CCc1ccc(NS(=O)(=O)c2ccc(C3CCCCC3)cc2)cc1	-10	-7	-4	2
COc1ccc2oc(C(=O)c3ccccc3)c(N)c2c1	49*	26	15	28
COCC(=O)n1nc(-c2ccc(Cl)cc2)nc1NCc1ccc(F)cc1	-9	51*	1	12
Cc1cccc(C)c1NC(=O)c1cn(-c2ccccc2)nc1-c1ccccc1	-9	-2	4	14
Cc1cc2cc(CN(Cc3ccc4c(c3)OCO4)C(=O)c3ccco3)c(=O)[nH]c2cc1C	54*	15	2	9
O=C(O)CC(NC(=O)C12CC3CC(CC(C3)C1)C2)c1ccc(OC2CCCC2)cc1 (stereo not given)	-12	3	4	7
CC(C)N(Cc1ccccc1)C(=S)NC1CCCCC1	21	3	42*	102*
C=CCN1C=CC(=CC=C(C#N)C#N)C=C1	4	-2	4	13
Fc1ccccc1C1CC(c2ccco2)=Nc2ccccc2S1 (stereo not given)	-1	4	1	15
COc1cc(C(=O)Nc2nc(-c3cccs3)cs2)cc(OC)c1OC	-8	73*	3	28
CCOC(=O)c1c(C)n(C)c2ccc(OC)c(NC(=O)CN3CCSCC3)c12	21	-7	-8	5
O=C(Cn1nnc(-c2ccc(N3CCOCC3)cc2)n1)N1CCOCC1	4	-2	0	4
NC(=O)c1cccnc1OCC(F)(F)F	-1	-4	-1	9
COC(=O)c1nc(-c2ccccc2)n[nH]1	-2	4	1	11
O=C(O)C1CCCCC1C(=O)Nc1cc(C(F)(F)F)ccc1Cl (stereo not given)	9	-8	0	10
CC1(C)CC(=O)C=C(NNC(=O)c2ccccc2O)C1	-34	3	32	60*
O=C(Nc1ccc(F)cc1)C1CCN(c2nnnn2-c2ccccc2)CC1	-14	4	-5	15
CC(C)c1cc(C(C)C)c(S(=O)(=O)NNC(=O)c2ccncc2)c(C(C)C)c1	-3	-1	2	7
O=C(Oc1ccc(Cl)c2cccnc12)c1ccco1	-4	-3	-5	52*
CCOC(=O)CSc1nc2ccccc2c(=O)n1CC	1	2	9	17
Cc1cc(/C=C\c2ccccc2)nc2ccccc12	50*	6	32	24
SMILES	hK5 inh	thrombin 1536	FXIa inh	FXIIa inh
COc1ccccc1N(CC(O)Cn1ccnc1C)S(=O)(=O)c1ccc(C)cc1 (stereo not given)	0	-6	-3	0
O=C(c1ccc(Cl)cc1)c1oc2ccccc2c1CS(=O)(=O)c1ccccc1	-17	-2	-1	8
CN1C(=O)/C(=C2\SC(=S)N(CC3CCCO3)C2=O)c2ccccc21 (stereo not given)	-36	-4	0	10
CSCC[C@H](NC(=O)OC(C)(C)C)c1nnc(SCC=C(C)C)o1	-13	2	-5	11
CCCn1c(SCC(=O)c2ccc3c(c2)NC(=O)CO3)nc2ccccc21	-7	-5	-2	2
COc1ccc2[nH]c3c(NCCCN4CCCC4=O)ncnc3c2c1	54*	0	1	-5
COc1ccc(/C=C(\C#N)c2n[nH]c(Cn3cncn3)n2)cc1	21	4	12	48*
COc1ccc(C(F)(F)F)cc1N/C=C/c1nnnn1-c1ccc2ccccc2c1	0	-4	-2	0
COc1ccc(C(=O)Oc2cccc(/C=N/NC(N)=S)c2)cc1	-15	-11	3	10
COC(c1ccccc1)c1nnc(CCC(=O)N(C)Cc2cccc(-n3cccn3)c2)o1 (stereo not given)	.	40*	18	.
